SR-BI HDL uptake – mouse SR-BI HDL lipid transfer inhibition. inhibition, % at 12.5 µM. Q61009. 320,000 tested, 0.96% active. ldlA[mSR-BI] CHO cells, DiI-HDL uptake fluorescence, 3 h. AID 488896;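 active means mean replicate inhibition of at least 70% and a set share of replicates each scoring 70 or more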;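 further: 0% = median of neutral control wells and 100% = median of positive control wells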
Target sequence (Q61009 whole entry, looked up): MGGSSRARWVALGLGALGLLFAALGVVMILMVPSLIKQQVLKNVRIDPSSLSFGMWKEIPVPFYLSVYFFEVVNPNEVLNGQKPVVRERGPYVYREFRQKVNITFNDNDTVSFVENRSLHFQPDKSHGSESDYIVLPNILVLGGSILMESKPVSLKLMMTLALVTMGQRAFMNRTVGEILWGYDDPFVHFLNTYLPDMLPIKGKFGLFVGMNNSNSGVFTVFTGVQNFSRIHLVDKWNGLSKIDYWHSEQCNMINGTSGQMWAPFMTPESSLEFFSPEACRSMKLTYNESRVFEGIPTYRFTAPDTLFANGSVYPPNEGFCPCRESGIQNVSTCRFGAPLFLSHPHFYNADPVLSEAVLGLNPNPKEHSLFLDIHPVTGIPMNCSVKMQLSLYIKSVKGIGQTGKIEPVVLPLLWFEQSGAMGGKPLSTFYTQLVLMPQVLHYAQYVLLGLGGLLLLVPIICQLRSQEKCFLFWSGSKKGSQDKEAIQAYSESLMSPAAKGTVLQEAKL
HIV Env fusion – blocks HIV Env-driven cell-cell fusion; HeLa-JRFL Env/CEM21 cell fusion, luciferase; 360,000 tested, 1.1% active; inhibition, % at 12.3 µM;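 active means mean replicate inhibition score of at least 50 and every replicate individually at or above 50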;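 further: 0% = plate neutral controls and 100% = maraviroc near 300 nM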
SR-BI DiI-HDL act – enhances SR-BI lipid uptake from DiI-HDL; activation, % at 12.5 µM; CHO ldlA[mSR-BI] cells, DiI-HDL uptake fluorescence, 3 h; 100 = double the neutral-control signal; 320,000 tested, 0.096% active;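 active means mean replicate activation of at least 60% and every replicate at or above 60%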;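 further: 0% = median plate neutral-control signal and 100% = twice that signal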
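system = CHO ldlA[mSR-BI] cells, LDL receptor-null, SR-BI overexpressing | medium = Ham's F12 with 0.5% BSA, HEPES 25 mM, pH 7.4 | probe or stimulus = DiI-HDL 10 µg/mL | compound dosing = single-point compound dose | incubation = compound exposure 3 h, 37 °C | technique = DiI fluorescence, bottom read | read-out = cell-associated DiI fluorescence as measure of HDL uptake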
N-glyco inh – N-linked glycosylation inhibition | D54 ERlucT glycosylation luciferase reporter, 24 h; percent of 100 nM tunicamycin response | reporter increase, % at 12.5 µM | 360,000 tested, 0.23% active | AID 588692;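 active means mean luciferase reporter signal, scaled so untreated is 0 and the glycosylation-blocking control 100, at or above a set limit in every replicate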;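 further: luciferase carries N-glycosylation sites so blocking glycosylation raises the light; 0% = median of neutral control wells and 100% = median of 100 nM tunicamycin wells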
Rtt109 Vps75 – inhibitors of Candida albicans Rtt109/Vps75 histone acetyltransferase | purified Rtt109/Vps75, ThioGlo CoA-SH fluorescence, 4 h | inhibition, % at 34.9 µM | 330,000 tested, 0.16% active | AID 540336;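 active means inhibition of at least 50% in every replicate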
PglD DTNB – blocks C. jejuni PglD acetyltransferase activity; 360,000 tested, 0.098% active; inhibition, % at 12.5 µM; AID 602405; purified PglD enzyme, DTNB colorimetric CoA detection; in the data active means inhibition above about 16%, passing the limit was not always enough
An asterisk follows results filed as active; x = no result shown; [ ] = remark or other dose. Compounds with a hit are over-represented: about 1.9% of the library has one in this group of screens.

SMILES	SR-BI HDL uptake	HIV Env fusion	SR-BI DiI-HDL act	N-glyco inh	Rtt109 Vps75	PglD DTNB
C[C@@H]1CN([C@@H](C)CO)C(=O)Cc2cc(NC(=O)Nc3ccccc3)ccc2O[C@H]1CN(C)S(=O)(=O)c1cccs1	x	1[16.7 µM]	x	x	x	-3
CN1C(=O)c2cc(NC(=O)Nc3ccc(Cl)cc3)ccc2OC[C@H]2O[C@@H](CC(=O)NCCN3CCCCC3)CC[C@@H]21	x	-19[16.7 µM]	x	x	x	5
C[C@@H]1CN([C@@H](C)CO)C(=O)c2cc(NS(=O)(=O)c3ccc(F)cc3)ccc2O[C@@H](C)CCCCO[C@@H]1CN(C)C(=O)Cc1ccccc1	x	-1[16.7 µM]	x	x	x	6
O=C(c1ccccn1)N1C[C@@H]2[C@H](c3ccccc31)[C@@H](CO)N2C(=O)c1ccccn1	x	x	x	x	x	0
O=[N+]([O-])c1cccc(-c2nc(-c3cccs3)c(-c3cccs3)[nH]2)c1	91*	-84	-91	-5	-7	0
CCCN(C)C[C@H]1OCCCC[C@@H](C)Oc2ccc(NC(=O)CCC(F)(F)F)cc2C(=O)N([C@H](C)CO)C[C@@H]1C	x	-2[16.7 µM]	x	x	x	x
COc1cccc(-c2cc(C(=O)Nc3nc4ccccc4s3)c3ccccc3n2)c1	88*	x	-88	-3	-3	0
COC(=O)C1=C(C)N(CC2CC2)C(=O)N[C@H]1c1ccc(Br)cc1	x	77*	x	x	x	x
COc1cccc(S(=O)(=O)N[C@H]2CC[C@H](CC(=O)NCc3ccncc3)O[C@@H]2CO)c1	x	66*[16.7 µM]	x	x	x	0
COCCCN(C(=O)c1ccccc1)c1nc(-c2ccc(OC)cc2)cs1	27	23	-27	-3	-2	-3
CCC(C)NC(=O)CCn1ccc2cc(S(=O)(=O)N3CCCC3)ccc21 (stereo not given)	-6	10	6	-1	5	-1
CNC(=S)N/N=C/c1cn(CCOc2cccc(OC)c2)c2ccccc12	80*	-13	-80	0	5	x
CCNC(=O)[C@@H]1[C@@H](CO)[C@@H]2Cn3c(cccc3=O)[C@@H]2N1C(=O)C1CCCC1	x	x	x	x	x	-3
CC[C@@H]1CC=C[C@H]2[C@H]1C(=O)N(Cc1ccccc1)[C@H]2c1ccoc1	-25	x	25	38*	2	0
COCCNC(=S)N1CCc2cc(OC)c(OC)cc2C1c1cccs1 (stereo not given)	-15	13	15	59*	0	-1
N#C/C(=N\O)c1nc2ccccc2[nH]1	-1	-9	1	2	5	x
C/C(=N/NC(=O)c1ccncc1)c1ccc(NC(=O)c2ccccc2)cc1	9	-23	-9	0	-5	-3
COc1cc(Cl)c(NC2=CC(=O)C(=O)c3ccccc32)c(OC)c1	90*	x	-90	-21	-5	-5
Cc1cccnc1Nc1nc(-c2ccc(O)cc2O)cs1	71*	x	-71	2	2	-5
Cc1cc(C(=O)N/N=C/c2cccc(OC(=O)c3cccc(Br)c3)c2)n[nH]1	23	-277	-23	1	-8	0
CC(C)N(C[C@H]1N[C@@H](CO)[C@H]1c1ccccc1)C(=O)c1ccccc1	x	x	x	x	x	0
Cc1ccccc1S(=O)(=O)N1C[C@H]2[C@@H](c3ccccc31)[C@@H](CO)N2C(=O)CC1CC1	x	x	x	x	x	0
COc1cccc(CNC(=O)C[C@@H]2C=C[C@H](NC(=O)C3CCC3)[C@H](CO)O2)c1	x	65*[16.7 µM]	x	x	x	7
Cn1c(=O)oc2cc(S(=O)(=O)N3CCCCC3)ccc21	-3	21	3	2	4	1
CCCN(C)C[C@H]1OCCCC[C@@H](C)Oc2ccc(NC(=O)Cc3ccccc3)cc2C(=O)N([C@@H](C)CO)C[C@H]1C	x	-8[16.7 µM]	x	x	x	x
SMILES	SR-BI HDL uptake	HIV Env fusion	SR-BI DiI-HDL act	N-glyco inh	Rtt109 Vps75	PglD DTNB
O=C(Nc1ccc(N2CCOCC2)c(S(=O)(=O)Nc2ccccc2Cl)c1)c1ccccc1	7	3	-7	-8	6	-3
CCOC(=O)C1CCN(c2c(N3CCN(Cc4ccccc4)CC3)c(=O)c2=O)CC1	-2	10	2	28*	5	-1
Cn1cccc1/C=C1\SC(=S)N(NC(=O)c2ccccc2O)C1=O	x	-8	x	2	-2	x
O=C(/C=C/c1cn(CC(O)CN2CCCCC2)c2ccccc12)c1ccccc1 (stereo not given)	x	0	x	4	53*	x
COc1ccc(-c2nn(CC(=O)NCCc3ccccc3)c(=S)n2C)cc1	-16	x	16	-1	-1	x
CN(C)C(=O)c1ccc(-c2ccc([C@@H]3[C@@H](CO)N4CCCCN(C(=O)C5CCCC5)C[C@H]34)cc2)cc1	x	x	x	x	x	-38
CCc1ccccc1N(C(=O)CNC(=O)c1ccco1)C(C(=O)NC1CCCC1)c1cccnc1 (stereo not given)	-14	-3	14	2	3	3
COc1ccc2nc(NC(=O)c3cccc(-c4cc5ccccc5oc4=O)c3)sc2c1	77*	-85	-77	15	2	x
CO[C@H]1CN(C)C(=O)c2cc(NC(C)=O)ccc2OC[C@H](C)N(CCc2ccccc2)C[C@@H]1C	x	x	x	x	x	-1
C[C@@H]1CN([C@H](C)CO)S(=O)(=O)c2ccc(-c3ccc(F)cc3)cc2O[C@@H]1CN(C)C	x	3[16.7 µM]	x	x	x	-1
CCC(=NOCc1ccccc1)C(=O)NNS(=O)(=O)c1ccc(C)cc1	-4	57*	4	-1	4	4
C[C@H]1CN([C@@H](C)CO)S(=O)(=O)c2ccc(-c3cccnc3)cc2O[C@@H]1CN(C)C(=O)CC1CC1	x	-5[16.7 µM]	x	x	x	-1
CO[C@H]1CN(C)C(=O)c2cc(NC(C)=O)ccc2OC[C@H](C)N(C(=O)c2ccc(F)cc2)C[C@H]1C	x	-1[16.7 µM]	x	x	x	2
CO[C@@H]1CN(C)C(=O)c2ccc(NC(=O)C3CCCCC3)cc2OC[C@@H](C)N(C)C[C@@H]1C	x	x	x	x	x	2
COc1ccc(/C=N/Nc2cc(C)nc(-n3nc(C)cc3C)n2)c(OC)c1	79*	37	-79	-12	7	x
COc1ccc(Cl)cc1CC1(C)C(=O)Nc2ccc(-c3ccccc3OC)cc21 (stereo not given)	x	92*	x	-6	x	-2
CC1(C)CC(=O)C2=C(C1)OC(=O)CC2c1cccs1 (stereo not given)	x	2	x	3	-3	6

Compound activity deposited in PubChem BioAssay by Broad Institute.
